# JMJD2C inh – inhibitors of GASC-1 histone demethylase, primary screen, biochemical, fluorescence, DELFIA europium. Lysine-specific demethylase 4C (Homo sapiens), Q9H3R0. 330,000 tested, 0.069% active. GST-JMJD2C(1-420) H3K9me3 demethylation. inhibition, % at 2.35 µM;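 active = more than half of a compound's replicate wells show inhibition beyond 50%, single wells judged on their own value; inconclusive = some, but no more than half, of replicates pass 50% inhibition; inactive = no replicate passes 50% inhibition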;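 note: signal counts dimethyl H3K9 product captured on neutravidin plate; 0% = median of DMSO wells and 100% = 0.3 times that DMSO median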
# T cell HTS – modulators of CD8 T cell-vesicle binding, primary screen, mouse 2C CD8+ T cells, flow cytometry | 2C CD8+ T cell-vesicle binding; active compounds read low | 330,000 tested, 0.068% active | response (vesicle binding), % at 7 µM;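 active = response, share of CD8 T cells binding vesicles, and their 90th percentile fluorescence all below set limits, cut at about 80% in these data, passing the limit was not always enough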;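 note: values below 100% mean blocked vesicle binding to the CD8+ T cells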
#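 Read-out – percent CD8+ FL2 mean versus row control · System – murine 2C transgenic CD8+ T lymphocytes · Times – 1.5 h cell–vesicle binding at 37 °C, then 20 min icy labelling · Control set – naked vesicles low, QL9 vesicles with vehicle high · Detection – cytometric PE anti-B7-1 and Alexa647 anti-CD8 signals after 1% paraformaldehyde fixation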
# HDAC3 inh – HDAC3 deacetylase inhibitors, primary screen, biochemical, fluorescence, cell-free homogeneous; inhibition, % at 8.3 µM; recombinant HDAC3, fluorogenic peptide/trypsin coupled; AID 2718, 2010; 320,000 tested, 0.15% active; in the data active = inhibition above about 26%, passing the limit was not always enough; inconclusive = no clear call, values can overlap the other calls
# Target sequence (O15379 whole entry, looked up): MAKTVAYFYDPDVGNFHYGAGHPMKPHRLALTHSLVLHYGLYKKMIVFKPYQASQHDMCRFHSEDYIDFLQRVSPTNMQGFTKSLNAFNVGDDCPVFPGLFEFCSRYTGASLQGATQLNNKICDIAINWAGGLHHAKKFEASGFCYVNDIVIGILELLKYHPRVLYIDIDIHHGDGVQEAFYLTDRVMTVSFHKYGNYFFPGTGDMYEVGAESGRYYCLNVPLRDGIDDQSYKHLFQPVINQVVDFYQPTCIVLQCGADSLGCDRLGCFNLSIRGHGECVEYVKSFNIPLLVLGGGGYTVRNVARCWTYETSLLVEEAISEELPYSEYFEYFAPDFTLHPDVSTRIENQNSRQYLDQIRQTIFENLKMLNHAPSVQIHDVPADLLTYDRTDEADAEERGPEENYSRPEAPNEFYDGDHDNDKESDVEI
# LANA-H2B inh – blockers of LANA interaction with H2A/H2B – biochemical, FP readout, HTS, primary screen; Protein LANA1 (Human herpesvirus 8 type P (isolate GK18)), Q9QR71; cell-free LANA-H2A/H2B peptide, fluorescence polarization; inhibition, % (no concentration beside the values); 320,000 tested, 0.6% active; AID 2629, 2010; in the data active = inhibition mostly above about 10%, no sharp cut-off; inactive = mostly below about 6.7%
# DSG3 Ab inh – inhibitors of pemphigus antibody binding to DSG3, primary screen, biochemical, bead-based, flow cytometry, scFv-GFP; Desmoglein-3 (Homo sapiens), P32926; DSG3-coupled beads, scFv-anti-DSG3-GFP binding; active compounds read low; binding (percent of control), % at 10 µM; 310,000 tested, 0.48% active; AID 588358, 2011;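 active = binding more than 3 SD below its plate's average and above zero; inconclusive = below that plate limit but binding exactly zero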;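 note: hits lower antibody fragment binding to DSG3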
# Arr AP2 block – inhibitors of beta-arrestin/AP2 binding, primary screen, biochemical, GPCR trafficking, flow cytometry | inhibition, % at 10 µM | beta-arrestin 1 C-terminal peptide binding to AP2 beta2-adaptin appendage (human) | FITC-arrestin peptide / GST-AP2 beads; AP2 beta2 appendage carries R879A mutation | AID 504490, 2011 | 340,000 tested, 0.31% active;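 active = inhibition above a set limit, near 3 SD of compounds lacking own fluorescence, cut at about 54% in these data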;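 note: plate controls were DMSO wells for no effect and 5 µM unlabelled arrestin peptide for full effect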
#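 System: GST-AP2 R879A glutathione beads | Also added: FITC-arrestin peptide, 50 nM | Times: 12 min plus 1 h, RT | Signal: Bead flow cytometry, FITC channel | Buffer or medium: PBS with 0.05% Tween 20 and 0.1% BSA | Read-out basis: Percent drop in bead-associated FITC signal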
# Numbers without * were called inactive; i = inactive; ? = inconclusive; . = no result given; ! = not active in a repeat. Compounds with a hit are over-represented: about 1.6% of the library has one in this group of screens.
SMILES,JMJD2C inh,T cell HTS,HDAC3 inh,LANA-H2B inh,DSG3 Ab inh,Arr AP2 block
C[C@H]1C[C@H]2[C@@H]3CCC4=CC(=O)C=C[C@]4(C)[C@@]3(F)[C@@H](O)C[C@]2(C)[C@@]1(O)C(=O)CO,17,i,-1,10,95,13
O=C(NNC(=O)C1CCN(c2ncccn2)CC1)c1ccncc1,-6,447,-1,-4,101,24
C[C@H](CO)N1C[C@H](C)[C@@H](CN(C)C)Oc2c(NC(=O)CCCCCC(=O)Nc3ccccc3N)cccc2C1=O,5,194,67*,1,102,-5
C=CCN(CC=C)C(=O)C1CCN(S(=O)(=O)c2ccc(-n3cnnn3)cc2)CC1,19,248,0,-2,97,18
Nc1ncnc2oc(-c3ccco3)c(-c3ccco3)c12,3,407,-11,1,52*,24
CN(CC(=O)Nc1c(Cl)cccc1Cl)C(=O)c1ccc(NS(=O)(=O)c2ccc3[nH]c(=O)[nH]c3c2)cc1,.,.,.,.,96,6
Cc1ccc(C(=O)N(CC(=O)NC2CCCC2)c2ccccc2C)s1,7,66,1,4,97,-38
CCn1cc(C(=O)Nc2ncccc2O)c(=O)c2cc(F)c(N3CCN(C(=O)c4ccco4)CC3)cc21,0,198,0,-4,.,23
COc1cc(C=C2C(=O)OC(C)(C)OC2=O)cc(Cl)c1OCC(=O)Nc1ccccc1,17,308,2,9,84,29
CC(C)C(=O)Nc1ncc(Cc2ccccc2Cl)s1,-2,282,-2,-1,105,6
COc1ccc(N(CC(C)C)S(=O)(=O)c2nnc(NC(=O)c3ccco3)s2)cc1,3,545,2,2,.,30
CN(NC(=O)c1ccccc1)C1=NS(=O)(=O)c2ccccc21,-4,137,17,0,99,34
CCNc1nc(-c2cc(C)n(Cc3ccco3)c2C)cs1,20,i,3,3,91,-2
COc1ccccc1C(=O)O[C@H]1[C@H](Cc2ccccc2)NS(=O)(=O)[C@H]2C[C@@H]3C=C[C@]12O3,9,308,-3,-10,101,2
O=C(NC(=S)Nc1ccc(N2CCOCC2)cc1)c1ccc(Cl)cc1,9,47,-10,2,73*,5
O=C(CN(C(=O)CCC(=O)Nc1nccs1)c1cccc(F)c1)NCc1ccccc1,-2,212,-3,-3,.,1
O=C(c1ccc(F)cc1F)N1CCCc2ccccc21,-2,242,-1,-1,104,7
Cc1ccc(-c2nc3ccccc3nc2-c2ccccc2)cc1,-3,285,3,0,101,-5
O=C(C[C@@H]1C/C=C\CC[C@@H](Cc2ccc(F)cc2)C(=O)OC[C@@H]2CCCN2C1=O)N[C@H](CO)Cc1ccccc1,.,280,.,.,98,-7
CCOCCCn1c(SCC(=O)Nc2ccccc2OC)nc2ccccc2c1=O,-5,114,1,3,125,35
COC(=O)c1ccc(NC(=O)C2CC(=O)N(c3ccc(C)cc3)C2)cc1 (stereo not drawn),.,263,-1,-1,-25*,12
COc1ccc(Cl)cc1NC(=O)NC1CCCCC1,1,402,-9,21*,107,3
C/C(=N\Nc1nncc2ccccc12)c1ccc(O)cc1,-8,198,1,12*,108,1
O=C1Nc2ccccc2C12OCCS2 (stereo not drawn),8,0.0*,-4,0,.,.
CCOC(=O)c1cnc2ccccc2c1NCc1ccco1,4,382,-2,-14,101,3
SMILES,JMJD2C inh,T cell HTS,HDAC3 inh,LANA-H2B inh,DSG3 Ab inh,Arr AP2 block
COc1ccc2oc(C(=O)N3CCN(c4ncccn4)CC3)c(C)c2c1,1,0,4,-1,112,17
Cc1cccc(C(=O)NC(NCc2ccco2)C(Cl)(Cl)Cl)c1 (stereo not drawn),0,473,1,-4,105,11
CCc1ccc(CN(C)C(=O)C2CCC(=O)N(CCc3ccc(OC)cc3)C2)nc1 (stereo not drawn),-11,525,-6,29*,125,2
COc1ccc(OC)c(/C=N/NC(=S)NCCc2ccccc2)c1,1,208,-9,2,62*,3
CCc1cc2ccc(C)cc2nc1SCC(=O)c1ccc(NC(C)=O)cc1,3,221,68*,0,94,-5
Nc1nnc(-c2cccc(Cl)c2Cl)c(N)n1,2,93,5,11*!,120,-8
COc1ccccc1CNC(=O)CSc1nc2nc(C)cc(C)n2n1,4,481,-2,50*,102,5
CN(C(=O)COC(=O)CN1C(=O)c2cccc([N+](=O)[O-])c2C1=O)c1ccccc1,-4,497,-5,2,77*,7
COc1ccc(N=C2S/C(=C\c3ccc(N4CCOCC4)o3)C(=O)N2CCc2c[nH]c3ccccc23)cc1,i,27,-5,-3,143,-41
COCCCNC(=O)C(=O)Nc1cc2c3c(c1)CCC(=O)N3CCC2,1,139,1,0,105,-20
CC(C)(CCc1ccccn1)C(=O)CCCc1ccccn1,.,.,.,.,113,-7
COCCNC(=S)N1CCN(c2nc(-c3ccc(F)cc3)cs2)CC1,-2,208,3,18*,108,-21
Cc1ccc(C)c(NC(=O)COC(=O)c2ccc(S(=O)(=O)N3CCCC3)cc2)c1,.,.,.,.,96,.
COc1ccc(N2CC(O)=C(c3nc(-c4ccccc4)cs3)C2=N)cc1,-1,373,.,-2,43*,3
Cc1nn(C)c(C)c1CCC(=O)N1CCCC(N2CCN(c3ccc(F)cc3)CC2)C1 (stereo not drawn),-9,905,-1,-7,103,10
O=C(NC1CCCC1)C1CC(c2ccc(F)cc2)=NO1 (stereo not drawn),8,0.0*,0,3,111,-2
COC(=O)c1[nH]c(=O)c2ccccc2c1O,-2,477,-4,23*,103,-2
COCc1ccc(C(=O)N2CCCC(Nc3ccc(F)c(F)c3)C2)s1 (stereo not drawn),2,347,0,95*,109,-11

# Compound activity from PubChem BioAssay.
